Bioassay records from PubChem.
This is a sample that favours compounds with a hit; in the whole collection about 1.8% have one here.
Gli-Sufu antag: antagonists of Gli-Sufu signaling; inhibition, % at 5 µM; hit rate 0.74% among 340,000; Sufu-KO-LIGHT fibroblasts, Gli luciferase reporter luminescence;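 active means inhibition above about 55%, limit read from the data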;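 further: 0% = DMSO-treated cells and 100% = wells with medium but no cells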
Jurkat NFkB inh: inhibitors of the PMA/ionomycin-induced NF-kB reporter in Jurkat cells | PMA/ionomycin-induced NF-kB luciferase reporter, luminescence | AID 435003 | hit rate 0.53% among 330,000 | inhibition, % at 4 µM; in the data active means inhibition above about 50%
NR2E3 ag-1: activates human photoreceptor nuclear receptor NR2E3 | Q9Y5X4 | GST-NR2E3/biotin-RetCOR TR-FRET, 1536-well | inhibition of corepressor binding, % at 4.78 µM | hit rate 0.12% among 320,000 | AID 2300;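 active means percent inhibition above the cutoff of mean plus 3 SD of all tested compounds, set per screening campaign, cut at about 20% in these data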;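 further: 0% = DMSO wells and 100% = biotin wells as full block of FRET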
Target sequence (Q9Y5X4 whole entry, looked up): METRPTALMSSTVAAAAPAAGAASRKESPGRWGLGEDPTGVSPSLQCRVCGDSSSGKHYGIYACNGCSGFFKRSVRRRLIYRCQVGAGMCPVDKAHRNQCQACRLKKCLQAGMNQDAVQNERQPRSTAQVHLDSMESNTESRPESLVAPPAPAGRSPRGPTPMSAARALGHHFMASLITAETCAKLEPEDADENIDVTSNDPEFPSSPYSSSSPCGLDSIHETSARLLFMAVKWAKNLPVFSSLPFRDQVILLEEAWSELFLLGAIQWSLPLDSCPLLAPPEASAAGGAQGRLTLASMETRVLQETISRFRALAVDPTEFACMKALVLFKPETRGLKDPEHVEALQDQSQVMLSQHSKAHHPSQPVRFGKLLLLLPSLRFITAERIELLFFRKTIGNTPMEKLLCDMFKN
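System: GST-NR2E3 and biotin-RetCOR proteins; probe or stimulus: 7 nM biotin-RetCOR; doses: compound at 4.8 µM, single dose; schedule: Compound–protein incubation for 5 h at 4 °C; detection: time-resolved FRET; read-out: percent inhibition; controls: biotin wells as high control, 0.6% DMSO wells as low control; format: 1536-well plates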
GalR3 antagonist: antagonists of human GalR3; inhibition, % at 3 µM; HEK293 GalR3-CNG cAMP membrane potential fluorescence; galR3 body fused to GalR1 C-terminus; hit rate 0.44% among 360,000;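 active means inhibition above the screen-wide average plus 3 SD, cut at about 13% in these data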;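 further: forskolin and galanin both at EC90 stimulate the cells; cAMP rise reported by CNG channel membrane potential dye signal; 0% = forskolin plus galanin with DMSO and 100% = forskolin alone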
697 NFkB inh: lowers PMA/ionomycin-induced NF-kB signal in 697 B cells | 697 B-cell NF-kB luciferase reporter, 16 h | inhibition, % at 4 µM | hit rate 0.33% among 330,000 | AID 435022; in the data active means inhibition above about 35%
NR2E3 ag-2: human photoreceptor-specific nuclear receptor agonism; Q9Y5X4; CHO-S Gal4-NCOR/VP16-NR2E3 two-hybrid, luciferase; inhibition of corepressor binding, % at 3.98 µM; hit rate 0.35% among 360,000; AID 602229;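 active means inhibition above the mean of all tested compounds plus 3 SD, cut at about 70% in these data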;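 further: 0% = DMSO with NR2E3 transfected cells and 100% = cells lacking NR2E3 construct; higher means lower luciferase signal from less NR2E3 corepressor binding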
NR2E3 ag conf: confirmation of human NR2E3 agonists | shares compounds with NR2E3 ag-2 | CHO-S mammalian two-hybrid NR2E3-NCOR, luciferase luminescence | inhibition, % at 3.98 µM | hit rate 51% among 2,300;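 active means average inhibition above a cutoff equal to the mean inhibition of all tested compounds plus one SD, cut at about 70% in these data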;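 further: 0% = DMSO in NR2E3 cells and 100% = DMSO in cells lacking NR2E3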
GAL4-VP16 luc: GAL4-VP16 reporter inhibition in NR2E3 agonist counterscreen; shares compounds with NR2E3 ag-2; CHO-S GAL4-VP16 luciferase reporter, luminescence; inhibition, % at 3.98 µM; hit rate 29% among 2,300; AID 624379;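 active means mean inhibition above a cutoff equal to the average over all tested compounds plus one standard deviation, cut at about 70% in these data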;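 further: luciferase from a UAS reporter driven by GAL4-VP16 transactivation; 0% = DMSO with VP16-transfected cells and 100% = DMSO with cells lacking VP16; higher means less reporter light so more repression of VP16 activity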
The depositor's hits bear a star; x = no result given.

SMILES	Gli-Sufu antag	Jurkat NFkB inh	NR2E3 ag-1	GalR3 antagonist	697 NFkB inh	NR2E3 ag-2	NR2E3 ag conf	GAL4-VP16 luc
COc1cccc(OC)c1OCCCCCc1c(C)n[nH]c1C	5	-1	3	1	-32	53	25	7
COc1ccc(-c2cc(C)no2)cc1S(=O)(=O)N(C)c1ccc(C)cc1	15	45	2	0	-30	-31	x	x
CCCCn1c(N)c(N(CCOC)C(=O)CCCc2nc3ccccc3c(=O)[nH]2)c(=O)[nH]c1=O	17	-15	-1	-5	13	1	x	x
CC(Cl)=CCn1c(NCCc2ccccc2)nc2c1c(=O)n(C)c(=O)n2C	x	x	x	-4	x	48	91*	71*
O=C(c1ccccc1)c1nn(-c2ccccc2)c(=O)cc1C(F)(F)F	3	7	7	0	-24	47	x	x
CCOC(=O)CN1C(=O)[C@]2(OCCC=C[C@H]2C)c2cc(OC)ccc21	x	x	x	-5	x	x	x	x
CN(C(=O)CSc1ncnc2c(-c3cccs3)nsc12)C1CCCCC1	x	x	x	1	x	x	x	x
CCCN(CC1CC1)C(=S)NC(=O)c1cc(Br)ccc1Cl	3	-9	x	-5	4	81*	-1	8
CN(NC(=O)C(=O)NCc1ccco1)C(=O)NC1CCCCC1	x	x	x	-2	x	x	x	x
Cc1cccc(NS(=O)(=O)c2ccc(C3CCCCC3)cc2)c1	25	5	3	-8	-40	70*	93*	79*
Cc1ccc(C(=O)Nc2sc3c(c2C#N)CCCCC3)cc1C	-96	-143	-3	-3	-156	-68	x	x
O=c1c(/C=N/OCc2ccc(Cl)cc2Cl)c[nH]n1-c1cccc(Cl)n1	3	-7	4	3	1	62	98*	64
CCOC(=O)CCP(=O)(O)C(O)c1ccc(OC)cc1 (stereo not drawn)	-17	5	-1	10	7	-3	x	x
COc1ccc(/C=C2\SC(=S)N(CCC(=O)N(CCO)c3ccccc3)C2=O)cc1OC	11	-3	-2	-6	19	-21	x	x
NC1=C(Cl)C(=O)c2ccc(S(N)(=O)=O)cc2C1=O	89*	x	x	-5	x	72*	10	19
Cc1ccc[n+](CC(=O)Nc2cc(C(F)(F)F)ccc2Cl)c1	4	-14	7	-4	5	0	x	x
CCC(NC(=O)c1ccc2nc(Cc3ccc(OC)cc3)oc2c1)c1ccncc1 (stereo not drawn)	48	14	-3	-7	-41	67	83*	61
C[C@H]1CNCCN1c1ccc(N2CCS(=O)(=O)CC2)c(C#N)c1	x	x	x	-6	x	x	x	x
CC(=O)c1ccc(NS(=O)(=O)c2ccc(CC(C)C)cc2)cc1	12	3	-1	-7	0	64	90*	69
O=C(CNS(=O)(=O)c1ccc(Br)s1)N1CCN(c2ccc(F)cc2)CC1	-11	12	2	-9	-7	18	x	x
CCc1ccc([C@@H]2CC=C(C(=O)O)[C@H](c3ccc(C(C)(C)C)cc3)N2S(=O)(=O)c2ccc(C)cc2)cc1	1	4	x	-10	-3	93*	96*	62
CCCCOC(=O)NC1CCS(=O)(=O)C1 (stereo not drawn)	2	3	1	-1	2	-7	x	x
COC(=O)c1ccc(CNC(=O)C(Cc2ccccc2)NC(=O)c2ccccc2)cc1 (stereo not drawn)	x	x	x	-2	x	0	x	x
FC(F)(F)c1nc(N2CCCC2)ncc1-c1nnnn1-c1ccccc1	48	19	-3	-7	-43	65	75*	60
COC(=O)[C@]12C[C@H](CC(=O)NCC34CC5CC(CC(C5)C3)C4)C(=O)N(CCC3=CCCCC3)C1=C[C@H](COCc1ccccc1)O[C@@H]2C	x	x	x	-5	x	x	x	x
SMILES	Gli-Sufu antag	Jurkat NFkB inh	NR2E3 ag-1	GalR3 antagonist	697 NFkB inh	NR2E3 ag-2	NR2E3 ag conf	GAL4-VP16 luc
Cc1ccccc1-c1ccc2c(c1)[C@@H]1C[C@H](N(C)C(=O)c3ccco3)[C@H]([C@H](C)O)CN1CC2	x	x	x	-6	x	x	x	x
CCN(CC)CC(O)CNc1ccnc2c(Cl)ccc(Cl)c12 (stereo not drawn)	5	x	x	-7	x	-2	x	x
COc1cc(/C=N/NC(=O)c2sc(N)c(C#N)c2C)cc(Br)c1O	-10	3	-2	-6	8	60	4	-6
Cc1cc(NC(=O)Nc2ccc(Cl)c(Cl)c2)no1	-11	-6	5	-6	-6	-42	x	x
Cc1c(Cl)ccc2c(C(=O)Nc3cc(C(C)(C)C)on3)cc(-c3ccccn3)nc12	12	8	1	-3	7	-13	x	x
CC#C[C@@H](CC)c1ccc2ccn(C)c2c1	-11	-10	2	-3	-2	-20	x	x
Cc1onc(-c2ccc(Cl)cc2Cl)c1-c1csc(N/N=C/c2ccccc2Cl)n1	1	16	0	-2	-21	-11	x	x
O=c1cc(-c2ccc(O)c(O)c2)oc2cc(O)c([C@@H]3O[C@H](CO)[C@@H](O)[C@H](O)[C@H]3O)c(O)c12	-14	7	x	-2	10	-21	x	x
Cc1ccccc1-c1ccc2c(c1)[C@@H]1C[C@H](N(C)CC3CCCCC3)[C@H]([C@H](C)O)CN1CC2	x	x	x	-5	x	x	x	x
Cc1ccc(OCCNS(=O)(=O)c2ccc(N3CCCC3=O)cc2)cc1C	35	12	6	-12	5	93*	98*	85*
O=C(CN(CC1CCCO1)C(=O)CCC(=O)Nc1nccs1)NCC1CCCO1 (stereo not drawn)	-3	4	4	-2	-24	8	x	x
CC(=O)N1CCN(S(=O)(=O)c2cccc(C(=O)OCc3ccc(C(C)(C)C)cc3)c2)CC1	48	15	x	-7	-9	73*	78*	76*
CCOC(=O)CC1(CC)Oc2ccccc2N1S(=O)(=O)c1ccc(C)cc1 (stereo not drawn)	x	x	x	-6	x	x	x	x
CCc1cc(C(=O)c2ccccc2OC)c(N)s1	0	-18	1	-4	-42	7	x	x
CN(C)S(=O)(=O)c1ccc(C(=O)Nc2ccc3c(c2)CCC3)cc1	-17	-42	1	-14	-74	-42	x	x
CCN(Cc1ccccc1)C(=O)CN1C(=O)NC2(CC(C)CC(C)(C)C2)C1=O (stereo not drawn)	-2	2	-3	-4	13	-3	x	x
Nc1[nH]c(C(=O)c2ccccc2)c(-c2ccccc2C(F)(F)F)c1C(=O)c1c[nH]c2ccccc12	x	x	x	-8	x	x	x	x
Cc1cc2c(Nc3ccccc3)ncnc2s1	-3	9	2	0	2	-12	x	x
C#CCNC[C@@H]1CSCCS(=O)(=O)N1	x	x	x	-5	x	x	x	x
O=C1CC(c2ccccc2)CC(O)=C1C=NCCN1CCN(Cc2ccccc2)CC1 (stereo not drawn)	5	2	-3	-3	6	-4	x	x
